SMILES strings stand for the structures. Activity calls are given as the source filed them. No cut-off for these calls is given here.

Data on 16 molecules can be found in ChEMBL document CHEMBL1153268 (Bioorg Med Chem Lett, 2009).

The target of test [1] is T1, Neurotensin receptor type 1 (Homo sapiens, UniProt P30989). The test can be described thus: Agonist activity at NTR1 expressed in CHOK1 cells assessed as stimulation of calcium mobilization at 10 uM relative to neurotensin. In kind it is functional, cell-based. Conditions: CHO-K1. In a few lines:
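CHO-K1 cells stably expressing NTR1, plated 20,000/well 24 h before assay, washed and loaded with calcium-4 dye in HBSS/20 mM HEPES/2 mM probenecid, 1 h, 37 °C, 5% CO2. Compound added at 10 μM final (1% DMSO), triplicate.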
A general note: Calcium assays in cells follow changes in intracellular calcium, usually with a dye or a luminescent sensor.

Test [2] concerns the target T1, Neurotensin receptor type 1. The test can be described thus: Agonist activity at NTR1 expressed in CHOK1 cells by calcium mobilization assay. In kind it is functional, cell-based, CHO-K1.

T1 sequence (P30989 whole entry): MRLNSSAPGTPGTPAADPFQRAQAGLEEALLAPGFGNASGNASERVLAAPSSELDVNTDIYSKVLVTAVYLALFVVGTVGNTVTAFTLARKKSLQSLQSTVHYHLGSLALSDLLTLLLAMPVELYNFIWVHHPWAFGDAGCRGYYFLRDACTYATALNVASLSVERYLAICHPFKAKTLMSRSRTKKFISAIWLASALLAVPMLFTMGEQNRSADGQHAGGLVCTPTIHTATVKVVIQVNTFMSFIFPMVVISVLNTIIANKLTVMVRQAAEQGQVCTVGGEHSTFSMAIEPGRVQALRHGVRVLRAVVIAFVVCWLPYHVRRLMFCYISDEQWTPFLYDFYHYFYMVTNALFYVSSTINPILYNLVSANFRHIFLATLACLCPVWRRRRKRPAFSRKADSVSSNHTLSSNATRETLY

Turning to `CC[C@H](NC(=O)c1cc(-c2c(OC)cccc2OC)n(-c2ccnc3cc(Cl)ccc23)n1)C(=O)O`, the Activity in test [1] came to 11%.
In the case of `COc1cccc(OC)c1-c1cc(C(=O)NCC(=O)O)nn1-c1ccnc2cc(Cl)ccc12`, the outcome in test [1] was inactive.
Take `COc1ccccc1-c1cc(C(=O)N[C@@H](CC(C)C)C(=O)O)nn1-c1ccnc2cc(Cl)ccc12`: the Activity in test [1] amounted to 86%. Moreover, in test [2], the EC50 worked out at 220 nM.
For the molecule `CC(C)C[C@H](NC(=O)Cn1ccc2cc(NS(=O)(=O)c3cccc4cccnc34)ccc21)C(=O)O`, the EC50 in test [2] is 178 nM.
Regarding `COc1cccc(OC)c1-c1cc(C(=O)N[C@@H](Cc2ccccc2)C(=O)O)nn1-c1ccnc2cc(Cl)ccc12`, the outcome in test [1] was inactive.
For the molecule `CCCC[C@H](NC(=O)c1cc(-c2c(OC)cccc2OC)n(-c2ccnc3cc(Cl)ccc23)n1)C(=O)O`, the Activity in test [1] is 20%.
Regarding `COc1cccc(OC)c1-c1cc(C(=O)N[C@@H](CC(C)C)C(=O)O)nn1-c1cccc2ccccc12`, the result in test [1] was inactive.
For `CC[C@H](C)[C@H](NC(=O)c1cc(-c2c(OC)cccc2OC)n(-c2ccnc3cc(Cl)ccc23)n1)C(=O)O`, in test [1], the result was inactive.
Take `CC(C)C[C@H](NC(=O)c1cc(-c2ccccc2OC(F)(F)F)n(-c2ccnc3cc(Cl)ccc23)n1)C(=O)O`: the Activity in test [1] was 84%. The EC50 in test [2] amounted to 1210 nM.
Consider `CC(C)C[C@H](NC(=O)c1cc(-c2ccccc2)n(-c2ccnc3cc(Cl)ccc23)n1)C(=O)O`, for which the Activity in test [1] was determined as 62%. Also, the EC50 in test [2] stood at 2040 nM.
Consider `CC(C)CC(NC(=O)OCC1c2ccccc2-c2ccccc21)C(=O)O` (stereo not given), for which the EC50 in test [2] was found to be 216 nM.
As to `CCC[C@H](NC(=O)c1cc(-c2c(OC)cccc2OC)n(-c2ccnc3cc(Cl)ccc23)n1)C(=O)O`, in test [1], the Activity is 18%.
As for `COc1cccc(OC)c1-c1cc(C(=O)N[C@H](C(=O)O)C(C)C)nn1-c1ccnc2cc(Cl)ccc12`, in test [1], the Activity came to 5%.
For the molecule `COc1cccc(OC)c1-c1cc(C(=O)N[C@H](CC(C)C)C(=O)O)nn1-c1ccnc2cc(Cl)ccc12`, the Activity in test [1] was 57%. For the same molecule, the EC50 in test [2] turned out to be 986 nM.
On to `COc1cccc(OC)c1-c1cc(C(=O)N[C@H](C(=O)O)C2CCCCC2)nn1-c1ccnc2cc(Cl)ccc12`, for which the outcome in test [1] was inactive.
For the molecule `COc1cccc(OC)c1-c1cc(C(=O)N[C@@H](CC(C)C)C(=O)O)nn1-c1ccnc2cc(Cl)ccc12`, in test [2], the EC50 worked out at 67 nM.

Broadly, the EC50 is the concentration giving half of the maximal effect.
